Source: ChEMBL document CHEMBL4609977, “Synthesis of natural product-like polyprenylated phenols and quinones: Evaluation of their neuroprotective activities” (Bioorg Med Chem, 2020)

Assays:
[1] = biological target: T1, Amine oxidase [flavin-containing] B (Homo sapiens, UniProt P27338); test: (§1) Inhibition of recombinant human MAO-B expressed in baculovirus infected BTI insect cells assessed as reduction in formation of 4-quinolinol at 25 uM using kynuramine as substrate preincubated with substrate for 10 mins followed by enzyme addition and measured after 20 mins by fluorescence based microplate reader assay relative to control
T1 sequence (P27338 whole entry): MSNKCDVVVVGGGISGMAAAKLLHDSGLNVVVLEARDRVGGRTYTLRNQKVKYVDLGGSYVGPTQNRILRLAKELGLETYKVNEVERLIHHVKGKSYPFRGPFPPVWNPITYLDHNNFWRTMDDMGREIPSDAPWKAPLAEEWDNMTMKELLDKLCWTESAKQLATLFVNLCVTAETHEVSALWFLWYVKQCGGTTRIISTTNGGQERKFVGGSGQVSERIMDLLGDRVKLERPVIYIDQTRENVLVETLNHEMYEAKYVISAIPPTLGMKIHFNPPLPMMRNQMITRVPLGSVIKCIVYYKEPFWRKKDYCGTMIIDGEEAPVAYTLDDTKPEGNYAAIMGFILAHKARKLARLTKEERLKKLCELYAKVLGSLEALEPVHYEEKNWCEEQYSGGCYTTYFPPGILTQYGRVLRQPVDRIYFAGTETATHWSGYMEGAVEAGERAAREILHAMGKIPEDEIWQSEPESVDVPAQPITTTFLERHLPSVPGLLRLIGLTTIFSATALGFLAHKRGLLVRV

[2] = biological target: T1, Amine oxidase [flavin-containing] B; test: as §1, with “4-quinolinol” for “4-quinolinol at 25 uM”, “assay” for “assay relative to control”
SH-SY5Y [3] = test: Neuroprotective activity against H2O2-induced cytotoxicity in human SH-SY5Y cells assessed as increase in cell viability at 10 uM measured after 24 hrs by MTT assay relative to H2O2-treated control; format: functional
In short: (§2)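 SH-SY5Y cells were seeded at 5.0 × 10⁴ cells/well and given 24 h attachment. Compound (DMSO final <0.5%) and H₂O₂ (final 500 μM) were added together in serum-free E-MEM/F12 and left 24 h at 37 °C, 5% CO₂. Viability was by MTT (5 mg/mL, 24 h, absorbance 595 nm). Luteolin was the positive control. Mean ± SD, n = 3; one-way ANOVA with Dunnett's test against H₂O₂ alone.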

SH-SY5Y [4] = test: Neuroprotective activity against H2O2-induced cytotoxicity in human SH-SY5Y cells assessed as increase in cell viability measured after 24 hrs by MTT assay; format: functional, cell-based; in short: as §2
SH-SY5Y [5] = test: Cytotoxicity against human SH-SY5Y cells assessed as effect on cell viability at 10 uM measured after 24 hrs by MTT assay; format: cell-based
In short: (§3)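 SH-SY5Y cells (ECACC) were seeded at 5.0 × 10⁴ cells/well and grown 24 h in E-MEM/F12 with 0.3% FBS. Compound in DMSO (final <0.5%) was added in serum-free medium without H₂O₂ and incubated 24 h at 37 °C, 5% CO₂. Viability was read by MTT (5 mg/mL, 24 h, A595). Mean ± SD, n = 3.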

[6] = biological target: T1, Amine oxidase [flavin-containing] B; test: Mixed inhibition of recombinant human MAO-B expressed in baculovirus infected BTI insect cells at 0.7 to 2.8 uM by Lineweaver-Burk plot analysis
[7] = biological target: T1, Amine oxidase [flavin-containing] B; test: Tight-binding competitive inhibition of recombinant human MAO-B expressed in baculovirus infected BTI insect cells at varying substrate concentration and IC50 of compound by tight-binding inhibition based assay
In short: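 For recombinant human MAO-B with kynuramine as substrate (fluorescent 4-quinolinol read-out), IC50 values were determined at different substrate concentrations and then plotted against substrate concentration to assess tight-binding competitive inhibition.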

[8] = Cytotoxicity against human SH-SY5Y cells assessed as cell viability at 5 uM measured after 24 hrs by MTT assay relative to control; format: cell-based; settings: read-out: Activity; in short: as §3
[9] = Cytotoxicity against human SH-SY5Y cells assessed as cell viability at 10 uM measured after 24 hrs by MTT assay relative to control; format: cell-based; settings: read-out: Activity; in short: as §3
[10] = Solubility of compound at >=25 uM; format: physicochemical
[11] = biological target: T1, Amine oxidase [flavin-containing] B; test: Mixed inhibition of recombinant human MAO-B expressed in baculovirus infected BTI insect cells at 0.32 to 2.6 uM by Lineweaver-Burk plot analysis

SMILES	inhibition at 25 µM [1] [%]	IC50 ([2]; read-out: IC50) [µM]	also measured
CC(C)=CCC/C(C)=C/CC/C(C)=C/CC1=C(C)C(=O)C(O)=C(O)C1=O	93.1	1.3	Activity (SH-SY5Y [3]): >20%; Activity (SH-SY5Y [4]): Dose-dependent effect; Activity (SH-SY5Y [5]): Non-Toxic; inhibition (INH) [6]: Active; inhibition (INH) [7]: Active
CC(C)=CCC/C(C)=C/Cc1c(C)cc(O)c(O)c1O	88.7	10.5	
CC(C)=CCC/C(C)=C/Cc1c(O)cc(O)c(C(=O)O)c1C	31.2		
CC(C)=CCC/C(C)=C/CC1=C(C)C(=O)C(O)=C(O)C1=O	92.2	1.4	
CC(C)=CCC/C(C)=C/CC/C(C)=C/Cc1c(O)cc(O)c(C=O)c1C	91.2	2.3	Activity (SH-SY5Y [3]): >20%; Activity (SH-SY5Y [4]): Dose-dependent effect; Activity (SH-SY5Y [5]): Non-Toxic
CC(C)=CCC/C(C)=C/CC/C(C)=C/Cc1c(C)cc(O)cc1O	96.4	9.2	viability at 24 h, 5 µM [8]: 63%; viability at 24 h, 10 µM [9]: 60%
CC(C)=CCC/C(C)=C/CC/C(C)=C/Cc1c(O)cc(O)c(C(=O)O)c1C	49.2	26.5	
CC(C)=CCC/C(C)=C/Cc1c(O)cc(O)c(C=O)c1C	77.4	19.7	
CC(C)=CCC/C(C)=C/CC/C(C)=C/Cc1c(C)c(C=O)c(O)c(C/C=C(\C)CC/C=C(\C)CCC=C(C)C)c1O	48.8		IC50 [2]: Nd(Insoluble); solubility [10]: Insoluble
CC(C)=CCC/C(C)=C/Cc1c(C)c(C=O)c(O)c(C/C=C(\C)CCC=C(C)C)c1O	48.1		IC50 [2]: Nd(Insoluble); solubility [10]: Insoluble
CC(C)=CCC/C(C)=C/CC/C(C)=C/Cc1c(C)cc(O)c(O)c1O	97.8	1.3	Activity (SH-SY5Y [3]): >20%; Activity (SH-SY5Y [4]): Dose-dependent effect; Activity (SH-SY5Y [5]): Non-Toxic; inhibition (INH) [11]: Active; inhibition (INH) [7]: Active

Second part, led by results:

inhibition at 25 µM [1] [%]	IC50 ([2]; read-out: IC50) [µM]	SMILES	also measured
32.7		CC(C)=CCc1c(C)cc(O)c(O)c1O	
84.7	5.5	CC(C)=CCc1c(C)c(C=O)c(O)c(CC=C(C)C)c1O	
30.7		CC(C)=CCC/C(C)=C/Cc1c(C)cc(O)cc1O	
36.3		CC(C)=CCc1c(O)cc(O)c(C=O)c1C	
38		COc1c(C)c(C/C=C(\C)CCC=C(C)C)c(OC)c(OC)c1OC	
5.4		COc1cc(C)c(CC=C(C)C)c(OC)c1	
10.8		COc1cc(C)c(C/C=C(\C)CC/C=C(\C)CCC=C(C)C)c(OC)c1	
15.2		COc1c(C)c(C/C=C(\C)CC/C=C(\C)CCC=C(C)C)c(OC)c(OC)c1OC	
34.9		COc1cc(C)c(C/C=C(\C)CC/C=C(\C)CCC=C(C)C)c(OC)c1OC	
18.6		COc1cc(C)c(CC=C(C)C)c(OC)c1OC	
4.2		CC(C)=CCc1c(C)cc(O)cc1O	
5.9		COc1cc(C)c(C/C=C(\C)CCC=C(C)C)c(OC)c1OC	
16.3		CC(C)=CCc1c(O)cc(O)c(C(=O)O)c1C	
38.3		CC(C)=CCC1=C(C)C(=O)C(O)=C(O)C1=O	
7.2		COc1c(C)c(CC=C(C)C)c(OC)c(OC)c1OC	
